Experimental data reported in ChEMBL document CHEMBL1131061, “Design and synthesis of a series of potent and orally bioavailable noncovalent thrombin inhibitors that utilize nonbasic groups in the P1 position” (J Med Chem, 1998).

How the values were obtained:
[1] = Partition coefficient (logP); assay type: physicochemical; conditions: octanol/water
In short: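 Log P determined experimentally by standard octanol/water partitioning.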

Chymotrypsinogen A [2] = target: T1, Chymotrypsinogen A (Bos taurus, UniProt P00766); experiment: Selectivity was evaluated as the binding affinity between thrombin versus Chymotrypsinogen
Serine protease 1 [3] = target: T2, Serine protease 1 (Homo sapiens, UniProt P07477); experiment: Selectivity was evaluated as the binding affinity between thrombin versus trypsin.
T2 sequence (P07477 whole entry): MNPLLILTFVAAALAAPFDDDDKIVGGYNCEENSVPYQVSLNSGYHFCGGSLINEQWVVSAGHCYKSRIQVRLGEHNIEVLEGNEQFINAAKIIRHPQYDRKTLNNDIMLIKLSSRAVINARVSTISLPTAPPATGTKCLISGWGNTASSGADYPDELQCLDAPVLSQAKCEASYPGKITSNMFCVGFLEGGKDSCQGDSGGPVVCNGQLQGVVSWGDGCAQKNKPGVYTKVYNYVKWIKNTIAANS

[4] = Oral bioavailability in dog (dosed in a suspension of 1% methocel); assay type: ADME, organism-based, Canis lupus familiaris; conditions: in vivo
In short: (§1)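 Fasted animals (24 h without food). Oral dose by gavage as a 1% methocel suspension. Intravenous dose given by indwelling jugular vein cannula in rat and by peripheral venipuncture in dog and cynomolgus monkey, in saline or 20% PEG 200. iv/po doses in mg/kg: rat 2/10, 5/20 or 5/12; dog 2/5 or 1/5; monkey 1/5. F (%) is the mean of at least three determinations.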

Prothrombin = Prothrombin (Homo sapiens, UniProt P00734); experiment: Binding affinity was evaluated on serine protease thrombin.
[5] = Oral bioavailability in rat when dosed in a suspension of 1% methocel; assay type: ADME, organism-based; conditions: in vivo; in short: as §1
[6] = Oral bioavailability in cynomolgus monkey (dosed in a suspension of 1% methocel); assay type: ADME, organism-based, Macaca fascicularis; conditions: in vivo; in short: as §1
Homo sapiens [7] = organism: Homo sapiens; experiment: % Free drug present in human plasma.; assay type: ADME, organism-based
[8] = Oral bioavailability in cynomolgus monkey (dose 5 mg/kg); assay type: ADME, organism-based, Macaca fascicularis; conditions: in vivo; in short: as §1
Chymotrypsinogen A [9] = target: T1, Chymotrypsinogen A; experiment: Binding affinity was evaluated on serine protease Chymotrypsinogen; assay type: single protein
Homo sapiens [10] = organism: Homo sapiens; experiment: Concentration of compound in plasma required to double the activated partial thromboplastin time in human measured as 2(APTT) value; assay type: functional, cell-free
In short: (§2)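 2 × APTT is the inhibitor concentration in plasma required to double the activated partial thromboplastin time.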

Plasminogen = Plasminogen (Homo sapiens, UniProt P00747); experiment: Binding affinity was evaluated on serine protease plasmin.
Chain of Plasminogen (P00747 97-580 limits assumed): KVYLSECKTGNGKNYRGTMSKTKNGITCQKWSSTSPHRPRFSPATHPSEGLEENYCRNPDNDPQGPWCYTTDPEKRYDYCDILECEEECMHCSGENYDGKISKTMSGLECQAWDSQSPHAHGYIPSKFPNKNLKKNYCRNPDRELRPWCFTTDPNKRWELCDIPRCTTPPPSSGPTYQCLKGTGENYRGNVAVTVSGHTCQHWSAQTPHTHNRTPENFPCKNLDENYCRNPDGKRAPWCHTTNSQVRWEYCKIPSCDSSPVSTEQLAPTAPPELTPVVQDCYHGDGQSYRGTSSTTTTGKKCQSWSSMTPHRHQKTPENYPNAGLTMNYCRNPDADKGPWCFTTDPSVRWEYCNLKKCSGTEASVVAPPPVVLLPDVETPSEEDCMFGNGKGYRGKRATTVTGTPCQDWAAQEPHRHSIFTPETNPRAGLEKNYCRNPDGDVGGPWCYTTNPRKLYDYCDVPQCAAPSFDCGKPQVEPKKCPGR
Chain of Plasminogen (P00747 581-810 limits assumed): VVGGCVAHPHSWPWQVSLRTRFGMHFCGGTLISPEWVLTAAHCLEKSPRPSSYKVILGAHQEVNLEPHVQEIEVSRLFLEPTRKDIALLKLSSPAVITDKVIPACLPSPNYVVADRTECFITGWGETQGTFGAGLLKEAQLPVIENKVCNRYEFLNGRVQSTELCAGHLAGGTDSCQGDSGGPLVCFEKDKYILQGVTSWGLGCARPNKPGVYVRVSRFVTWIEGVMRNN

Plasma kallikrein = Plasma kallikrein (Homo sapiens, UniProt P03952); experiment: Binding affinity was evaluated on serine protease plasma kallikrein.; assay type: cell-free
Chain of Plasma kallikrein (P03952 20-390 limits assumed): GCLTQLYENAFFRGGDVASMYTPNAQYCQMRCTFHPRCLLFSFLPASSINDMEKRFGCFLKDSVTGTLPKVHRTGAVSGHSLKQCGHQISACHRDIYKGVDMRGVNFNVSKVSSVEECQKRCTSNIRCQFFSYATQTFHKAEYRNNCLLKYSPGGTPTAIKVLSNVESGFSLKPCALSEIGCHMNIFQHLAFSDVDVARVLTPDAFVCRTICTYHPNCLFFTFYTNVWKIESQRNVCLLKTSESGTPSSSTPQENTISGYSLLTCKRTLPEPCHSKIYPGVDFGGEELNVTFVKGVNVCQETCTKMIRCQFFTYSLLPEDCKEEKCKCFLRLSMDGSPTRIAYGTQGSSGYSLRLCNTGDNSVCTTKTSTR
Chain of Plasma kallikrein (P03952 391-638 limits assumed): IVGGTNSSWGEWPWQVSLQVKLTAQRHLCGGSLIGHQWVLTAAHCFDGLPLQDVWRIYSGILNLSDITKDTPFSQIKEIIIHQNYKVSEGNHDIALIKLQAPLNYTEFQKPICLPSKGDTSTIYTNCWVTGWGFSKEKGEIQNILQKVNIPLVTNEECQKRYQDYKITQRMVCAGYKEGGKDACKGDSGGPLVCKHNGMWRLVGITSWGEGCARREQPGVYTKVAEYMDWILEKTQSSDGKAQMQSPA

Rattus norvegicus [11] = organism: Rattus norvegicus; experiment: Concentration of compound in plasma required to double the activated partial thromboplastin time in rat measured as 2(APTT) value; assay type: functional, cell-free; in short: as §2
Rattus norvegicus [12] = organism: Rattus norvegicus; experiment: (§3) % Free drug present in rat plasma.; assay type: functional
[13] = target: Tissue-type plasminogen activator (Homo sapiens, UniProt P00750); experiment: Binding affinity was evaluated on serine protease TPA.
Chain of Tissue-type plasminogen activator (P00750 whole entry): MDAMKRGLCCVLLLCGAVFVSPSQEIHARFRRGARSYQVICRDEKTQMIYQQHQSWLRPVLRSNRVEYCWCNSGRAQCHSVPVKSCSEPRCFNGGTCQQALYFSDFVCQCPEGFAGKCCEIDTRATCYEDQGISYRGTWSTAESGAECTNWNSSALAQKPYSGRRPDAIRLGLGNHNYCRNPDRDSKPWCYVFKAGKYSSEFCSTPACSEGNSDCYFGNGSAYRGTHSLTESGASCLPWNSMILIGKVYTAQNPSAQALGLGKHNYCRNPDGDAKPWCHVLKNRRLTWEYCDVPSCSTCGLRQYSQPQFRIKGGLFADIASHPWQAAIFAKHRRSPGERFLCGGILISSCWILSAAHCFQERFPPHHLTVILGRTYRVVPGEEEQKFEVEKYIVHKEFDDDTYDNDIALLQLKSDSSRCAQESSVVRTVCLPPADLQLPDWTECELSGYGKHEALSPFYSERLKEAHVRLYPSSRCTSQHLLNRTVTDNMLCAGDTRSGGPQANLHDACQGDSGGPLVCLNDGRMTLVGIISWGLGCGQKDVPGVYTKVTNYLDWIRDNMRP

Serine protease 1 [14] = target: T2, Serine protease 1; experiment: Binding affinity was evaluated on serine protease trypsin.
Rattus norvegicus [15] = organism: Rattus norvegicus; experiment: The final concentration in plasma of rat carotid artery FeCl3 induced thrombosis model; assay type: ADME, organism-based
In short: (§4)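 Rat carotid artery FeCl₃-induced thrombosis model. Compound in saline vehicle infused iv at 10 μg/kg/min for 120 min before the FeCl₃ insult. Plasma drug concentration measured. Saline vehicle controls run alongside.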

Rattus norvegicus [16] = organism: Rattus norvegicus; experiment: as §3; assay type: ADME, organism-based
[17] = Oral bioavailability in rats when dosed in a suspension of 1% methocel; assay type: ADME, organism-based; conditions: rat, in vivo; in short: as §1
[18] = The concentration in plasma; assay type: ADME, cell-free; in short: as §4
[19] = The 2(APTT) value is defined as the concentration of compound in plasma required to double the activated partial thromboplastin time in human; assay type: functional; in short: as §2

| Ki (Prothrombin) [µM] | SMILES | logP [1] | bioavailability [5] [%] | Free (Homo sapiens [7]) [%] | Ki (Chymotrypsinogen A [9]) [µM] | Concentration (Homo sapiens [10]) [µM] | Ki (Plasminogen) [µM] | Ki (Plasma kallikrein) [µM] | Concentration (Rattus norvegicus [11]) [µM] | Ki [13] [µM] | Ki (Serine protease 1 [14]) [µM] | concentration (Rattus norvegicus [15]) [nM] | other results |
| --- | --- | --- | --- | --- | --- | --- | --- | --- | --- | --- | --- | --- | --- |
|  | NC(C(=O)N1CCC[C@H]1C(=O)NCc1cc(Cl)ccc1Cl)C(c1ccccc1)c1ccccc1 (stereo partly specified) | > 3.1 |  |  |  |  |  |  |  |  |  |  | Ki (Chymotrypsinogen A [2]): > 50 µM; Ki (Serine protease 1 [3]): 7 µM; bioavailability [4]: 45% |
| 0.02 | CCN(CC)C(=O)CN[C@@H](C(=O)N1CCC[C@H]1C(=O)NCc1ccccc1Cl)C1CCCCC1 |  |  |  |  |  |  |  |  |  |  |  |  |
|  | N[C@@H](C(=O)N1CCC[C@H]1C(=O)NCc1cc(Cl)ccc1OCC(=O)NC1CC1)C1CCCCC1 | 2.04 | 20 | 12 | 67 | 0.35 | 113 | 79 | 0.42 | 36 | 18 |  | bioavailability [6]: 34%; bioavailability [8]: 34%; Free (Rattus norvegicus [12]): 11% |
| 0.00045 | CCOC(=O)COc1ccc(Cl)cc1CNC(=O)[C@@H]1CCCN1C(=O)[C@H](N)C1CCCCC1 |  |  |  |  |  |  |  |  |  |  |  |  |
| 0.00031 | CCN(CC)C(=O)CN[C@@H](C(=O)N1CCC[C@H]1C(=O)NCc1cc(Cl)ccc1Cl)C1CCCCC1 | 2.67 |  |  | 174 |  | 244 | 399 |  | 29 | 27 | 245 | bioavailability [17]: 10% |
|  | CCNC(=O)COc1ccc(Cl)cc1CNC(=O)[C@@H]1CCCN1C(=O)[C@H](N)C1CCCCC1 | 2.07 | 10 | 15 | 71 | 0.41 |  |  | 0.38 |  | 23 |  | bioavailability [6]: 63%; bioavailability [8]: 63%; Free (Rattus norvegicus [12]): 14%; concentration [18]: 794 nM; bioavailability [4]: 40% |
| 0.0025 | N[C@@H](C(=O)N1CCC[C@H]1C(=O)NCc1cc(Cl)ccc1O)C1CCCCC1 |  |  |  |  |  |  |  |  |  |  |  |  |
|  | CC1CNc2c(cccc2S(=O)(=O)N[C@@H](CCCNC(=N)N)C(=O)N2CCC(C)C[C@@H]2C(=O)O)C1 (single isomer, unassigned) [ARGATROBAN] |  |  |  |  |  |  |  |  |  |  |  | 2*APTT [19]: 0.28 µM |

| SMILES | Ki (Prothrombin) [µM] | logP [1] | bioavailability [5] [%] | Free (Homo sapiens [7]) [%] | Ki (Chymotrypsinogen A [9]) [µM] | Concentration (Homo sapiens [10]) [µM] | Ki (Plasminogen) [µM] | Ki (Plasma kallikrein) [µM] | Concentration (Rattus norvegicus [11]) [µM] | Ki [13] [µM] | Ki (Serine protease 1 [14]) [µM] | concentration (Rattus norvegicus [15]) [nM] | other results |
| --- | --- | --- | --- | --- | --- | --- | --- | --- | --- | --- | --- | --- | --- |
| N[C@@H](C(=O)N1CCC[C@H]1C(=O)NCc1cc(Cl)ccc1Cl)C1CCCCC1 | 0.005 | 2.63 | 23 | 4 | 49 | 0.95 | 691 | 586 |  | 19 | 29 | 329 | Free (Rattus norvegicus [16]): 9% |
| NC(=O)COc1ccc(Cl)cc1CNC(=O)[C@@H]1CCCN1C(=O)[C@H](N)C1CCCCC1 | 0.0005 | 1.96 |  | 26 | 131 | 0.25 | 152 | 816 | 0.31 | 11 | 9 | 726 | Free (Rattus norvegicus [16]): 7% |
